According to ChEMBL document CHEMBL4732136, “Synthesis, Tumor Specificity, and Photosensitizing Efficacy of Erlotinib-Conjugated Chlorins and Bacteriochlorins: Identification of a Highly Effective Candidate for Photodynamic Therapy of Cancer” (J Med Chem, 2021):

How the values were obtained:
FaDu [1] = experiment: Photosensitizing activity in human FaDu cells assessed as reduction in cell viability pretreated with compound for 24 hrs followed by light irradiation at 1 J/cm2 and measured after 48 hrs by MTT assay; assay type: functional, cell-based; details: light or radiation study
How it was run: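 Cells seeded at 0.01–0.05 x 10⁶ cells/ml; PS added 24 h after plating, top dose 1600 nM with 2-fold serial dilutions. Plates given 0 or 1 J/cm² light. MTT added 48 h later, formazan dissolved in DMSO, absorbance at 570 nm; IC50 from curve fitting.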

[2] = Drug uptake in skin of iv dosed SCID mouse xenografted with UMUC3 cells by fluorescence imaging analysis; details: in vivo
[3] = Drug uptake in tumor of iv dosed SCID mouse xenografted with human UMUC3 cells by fluorescence imaging analysis; assay type: ADME, organism-based, Neoplasm; details: in vivo
[4] = Drug uptake in human FaDu clone 49 cells assessed as increase in drug retention at 1.6 uM in RPMI medium with 10% FBS followed by 48 hrs chase period by inverted fluorescence microscopic analysis
FaDu [5] = experiment: Photodynamic antitumor activity against human FaDu cells xenografted in SCID mouse assessed as cure rate at 0.125 micromol/kg, iv pretreated with compound followed by light irradiation at a dose of 135 J/cm2 and 75 mW/cm2 measured for 60 days post dose relative to control; assay type: functional; details: dose 0.125 µmol/kg; time 60 day
How it was run: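 FaDu-bearing female SCID mice (5 per group per experiment) given iv PS at 0.47, 0.25 or 0.125 μmol/kg in Tween80/dextrose. Tumors irradiated 24 h post-injection at 665 nm, 135 J/cm², 75 mW/cm². Tumor growth measured daily for 60 days, with euthanasia above 400 mm³. Cure taken as tumor-free at day 60; survival analysed by log-rank test.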

[6] = Drug uptake in tumor of SCID mouse xenografted with human FaDu cells at 0.47 to 0.125 micromol/kg, iv pretreated with compound followed by light irradiation at a dose of 135 J/cm2 and 75 mW/cm2 and measured at 24 hrs by IVIS analysis; assay type: ADME, organism-based, Neoplasm; details: in vivo, dose 0.47-0.125 µmol/kg
How it was run: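 Female SCID mice bearing FaDu tumors 4–5 mm in diameter, 3 per group. PS in 1% Tween80/5% dextrose given iv at 0.47, 0.25 or 0.125 μmol/kg. IVIS whole-body fluorescence imaged at several time points; average radiant efficiency measured in tumor, liver and skin.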

[7] = Drug uptake in skin of iv dosed SCID mouse xenografted with human UMUC3 cells by fluorescence imaging analysis; assay type: ADME, organism-based, Skin of body; details: in vivo
[8] = Drug uptake in liver of SCID mouse xenografted with human UMUC3 cells at 0.25 micromol/kg, iv pretreated with compound followed by light irradiation at a dose of 135 J/cm2 and 75 mW/cm2 measured after 2 to 8 hrs by IVIS analysis; assay type: ADME, organism-based; details: in vivo, time 2-8 hrs, dose 0.25 µmol/kg
How it was run: (§1)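 Female SCID mice with UMUC3 flank/shoulder tumors, 3 per group. PS in 1% Tween80/5% dextrose given iv at 0.47, 0.25 or 0.125 μmol/kg. Whole-body fluorescence imaging by IVIS at several times after injection; average radiant efficiency measured in tumor, liver and skin.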

[9] = Drug uptake in human CFSE-stained HN-121 cells assessed as increase in drug retention at 1.6 uM in medium with 10% FBS followed by 48 hrs chase period by inverted fluorescence microscopic analysis; assay type: ADME, cell-based; details: hn-121, 48 h
[10] = Drug uptake in liver of iv dosed SCID mouse xenografted with human UMUC3 cells by fluorescence imaging analysis; assay type: ADME, organism-based; details: in vivo
[11] = Drug uptake in tumor of SCID mouse xenografted with human UMUC3 cells assessed as drug accumulation at 0.47 micromol/kg, iv pretreated with compound followed by light irradiation at a dose of 135 J/cm2 and 75 mW/cm2 measured after 6 hrs by IVIS analysis; assay type: ADME, organism-based, Neoplasm; details: in vivo, dose 0.47 µmol/kg; how it was run: as §1
UMUC3 [12] = experiment: Photodynamic antitumor activity against human UMUC3 cells xenografted in SCID mouse assessed as tumor retention at 0.47 micromol/kg, iv pretreated with compound followed by light irradiation at a dose of 135 J/cm2 and 75 mW/cm2 measured at day 60 post dose relative to control; assay type: functional; details: dose 0.47 µmol/kg; time 60 day
How it was run: (§2)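 UMUC3-bearing female SCID mice given iv PS in 1% Tween80/5% dextrose. Mice restrained and tumors irradiated at 665 nm, 135 J/cm² over 30 min at 75 mW/cm², at the time of maximal tumor uptake. Tumor regrowth measured daily for 60 days; mice euthanized above 400 mm³. Cure plotted as survival curves and compared by log-rank (Mantel-Cox) test.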

[13] = Drug uptake in human HN-166 cells assessed as increase in drug retention retention at 3 uM in medium with 10% FBS incubated for 5 hrs followed by 40 hrs chase period by inverted fluorescence microscopic analysis; assay type: ADME, cell-based; details: hn-166, 5 h
How it was run: (§3)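 Five-day co-cultures of HN-143 tumor epithelial cells and HN-166 tumor fibroblasts, both primary head & neck tumor cultures grown on collagen-1 under selective media. PS in 10% FBS medium for 5 h, then 40 h chase without PS. Phase-contrast and fluorescence images taken at 100X with 500 ms exposure; signal normalized to recording time and cell number.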

UMUC3 [14] = experiment: Photodynamic antitumor activity against human UMUC3 cells xenografted in SCID mouse assessed as tumor retention at 0.25 micromol/kg, iv pretreated with compound followed by light irradiation at a dose of 135 J/cm2 and 75 mW/cm2 measured at day 60 post dose relative to control; assay type: functional; details: dose 0.25 µmol/kg; time 60 day; how it was run: as §2
[15] = Photosensitizing activity in human HN-85-1-3 cells assessed as induction of STAT3 cross-linking pretreated with compound followed by diode laser irradiation at 3 J/cm2 by immunoblot analysis (reference value: 0 %); assay type: functional
How it was run: (§4)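 Primary HN-85-1-3 tumor epithelial cells loaded with graded PS doses; uptake quantified by fluorescence before light. Dishes irradiated at 37°C with 665 nm diode laser, 6 mW/cm², 3 J/cm² total. Cells lysed in RIPA immediately after light; STAT3 crosslinking and EGFR analysed by SDS-PAGE immunoblot.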

[16] = Drug uptake in tumor of SCID mouse xenografted with human UMUC3 cells at 0.25 micromol/kg, iv pretreated with compound followed by light irradiation at a dose of 135 J/cm2 and 75 mW/cm2 measured after 2 to 8 hrs by IVIS analysis; assay type: ADME, organism-based, Neoplasm; details: in vivo, time 2-8 hrs, dose 0.25 µmol/kg; how it was run: as §1
[17] = Drug uptake in human HN-143 cells assessed as increase in drug retention retention at 3 uM in medium with 10% FBS incubated for 5 hrs followed by 40 hrs chase period by inverted fluorescence microscopic analysis; assay type: ADME, cell-based; details: hn-143, 5 h; how it was run: as §3
[18] = Drug uptake in skin of SCID mouse xenografted with human UMUC3 cells at 0.125 micromol/kg, iv pretreated with compound followed by light irradiation at a dose of 135 J/cm2 and 75 mW/cm2 measured after 2 to 24 hrs by IVIS analysis; assay type: ADME, organism-based, Skin of body; details: in vivo, time 2-24 hrs, dose 0.125 µmol/kg; how it was run: as §1
HN-85-1-3 = experiment: Photodynamic therapy in human HN-85-1-3 cells assessed as degradation of EGFR treated with compound followed by diode laser irradiation at 3 J/cm2 by immunoblot analysis; assay type: functional, cell-based; how it was run: as §4

- Drug uptake [2]: Active
- Drug uptake [3]: Active
- Drug uptake [4]: Active
- Drug uptake [6]: Active
- Drug uptake [7]: Active
- Drug uptake [8]: Active
- Drug uptake [9]: Active
- Drug uptake [10]: Active
- Drug uptake [11]: Active
- Drug uptake [13]: Active
- Drug uptake [16]: Active
- Drug uptake [17]: Active
- Drug uptake [18]: Active
SMILES: CCC1=C(C)c2cc3[nH]c(cc4nc(c5c6[nH]c(cc1n2)c(C)c6C(=O)C5)[C@@H](CCC(=O)OC)[C@@H]4C)c(C)c3C(C)OCc1cccc(C#Cc2cccc(Nc3ncnc4cc(OCCOC)c(OCCOC)cc34)c2)c1 (some centres undefined)
- IC50 (FaDu [1]): 35.5 nM
- Activity (FaDu [5]): 0%
- Activity (UMUC3 [12]): 74%
- Activity (UMUC3 [14]): 50%
- Activity [15]: 0.5%
- Activity (HN-85-1-3): Dose-dependent effect
